ChEMBL document CHEMBL4304748, “Design, Synthesis, and Biological Evaluation of a New Series of Carvedilol Derivatives That Protect Sensory Hair Cells from Aminoglycoside-Induced Damage by Blocking the Mechanoelectrical Transducer Channel” (J Med Chem, 2019)
Active and inactive are the calls of the source. The calls are words filed in the database; no cut-off is given here.

Legend:
Mus musculus [1] = organism: Mus musculus; assay: Otoprotective activity against gentamicin-induced outer hair cell death in CD-1 mouse cochlea at 20 uM after 48 hrs by TRITC-phalloidin staining-based microscopic analysis relative to control; assay type: functional
Outline: (§1)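 Mouse cochlear cultures coincubated for 48 h with 5 μM gentamicin plus compound (5, 10 or 20 μM). OHCs counted in a 300 μm long segment of the mid-basal cochlea. Counts compared with 0.5% DMSO control and with gentamicin + 0.5% DMSO cultures.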

[2] = Cytotoxicity against CD-1 mouse cochlea assessed as induction of cell damage at 20 uM in presence of gentamicin after 48 hrs by confocal microscopic analysis; assay type: toxicity, tissue-based
Outline: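 Mouse cochlear cultures exposed 48 h to 5 μM gentamicin plus 20 μM compound, with 0.5% DMSO and gentamicin-only controls. Hair cells and bundle morphology imaged, including confocal imaging of IHC stereociliary bundles. OHC survival counted in a 300 μm segment of the mid-basal region.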

Mus musculus [3] = organism: Mus musculus; assay: Inhibition of MET in CD-1 mouse cochlea outer hair cells assessed as blockade of MET currents at 10 uM measured at -164 mV membrane potential by patch clamp assay relative to control
Outline: (§2)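 OHC MET currents recorded before and during exposure to 10 μM compound. Fractional block taken as the current during exposure relative to the control current at each membrane potential.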

Mus musculus [4] = organism: Mus musculus; assay: Inhibition of MET in CD-1 mouse cochlea outer hair cells assessed as reduction in MET currents at 10 uM measured at -160 mV to +80 mV membrane potential by patch clamp assay; outline: as §2
[5] = Binding affinity to MET in CD-1 mouse cochlear outer hair cells measured at -84 mV membrane potential in presence of calcium by patch clamp assay
[6] = Binding affinity to MET in CD-1 mouse cochlea outer hair cells measured at -104 mV membrane potential by patch clamp assay
Outline: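 MET currents recorded from outer hair cells of mouse cochlear cultures before and during extracellular superfusion of compound at 1, 3 and 10 μM. Membrane potentials stepped from -164 to +96 mV. Currents normalized to the peak control current at +96 mV for each cell. Dose–response curves at each potential fitted with eq 1 to give KD and Hill coefficient.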

Mus musculus [7] = organism: Mus musculus; assay: Otoprotective activity against gentamicin-induced outer hair cell death in CD-1 mouse cochlea at 10 uM after 48 hrs by TRITC-phalloidin staining-based microscopic analysis relative to control; assay type: functional; outline: as §1
Mus musculus [8] = organism: Mus musculus; assay: Otoprotective activity against gentamicin-induced outer hair cell death in CD-1 mouse cochlea at 5 uM after 48 hrs by TRITC-phalloidin staining-based microscopic analysis relative to control; assay type: functional; outline: as §1
Mus musculus [9] = organism: Mus musculus; assay: Inhibition of MET in CD-1 mouse cochlea outer hair cells assessed as blockade of MET currents at 10 uM measured at -160 mV to +80 mV membrane potential by patch clamp assay relative to control; outline: as §2

For `COc1ccccc1OCCNCCCCOc1cccc2[nH]c3ccccc3c12`, which Activity (Mus musculus [1]) is on record?
Its Activity is “inactive”.

And the Activity [2]?
Its Activity is “Toxic”.

For `COc1ccccc1OCCNC(=O)COc1cccc2[nH]c3ccccc3c12`, which Activity (Mus musculus [1]) is on record?
Its Activity is “inactive”.

For `OC(CNCCc1ccccc1)Cn1c2ccccc2c2ccccc21` (configuration not stated), which Activity (Mus musculus [1]) is on record?
The Activity was “inactive”.

And the Activity [2]?
Its Activity is “Toxic”.

With `OC(CNCCOc1ccccc1)COc1cccc2[nH]c3ccccc3c12` (configuration not stated) as the compound, how does the Activity (Mus musculus [1]) read?
The Activity was “inactive”.

And the inhibition (Mus musculus [3])?
The inhibition was 50 to 60%.

And the Activity [2]?
The Activity was “Toxic”.

Which results are given for `COc1ccccc1OCCNCC(O)COc1ccccc1OC` (configuration not stated)?
Activity (Mus musculus [1]): inactive; inhibition (Mus musculus [4]): inactive

With `CN[C@@H]1[C@H](O[C@H]2[C@H](O[C@@H]3[C@@H](O)[C@H](O)[C@@H](NC(=N)N)[C@H](O)[C@H]3NC(=N)N)O[C@@H](C)[C@]2(O)CO)O[C@@H](CO)[C@H](O)[C@H]1O` as the compound, how does the Kd [5] read?
The Kd was 7 µM.

With `COc1ccccc1OCCNCCOc1ccccc1OC` as the compound, how does the Activity (Mus musculus [1]) read?
The Activity was “inactive”.

And the inhibition (Mus musculus [4])?
The inhibition was “inactive”.

With `COc1cc2c3cc1Oc1cc(ccc1O)C[C@@H]1c4c(cc(OC)c(O)c4Oc4ccc(cc4)C[C@@H]3N(C)CC2)CC[N+]1(C)C` [TUBOCURARINE] as the compound, how does the Kd [6] read?
The Kd was 2.2 µM.

Which results are given for `COc1ccccc1N1CCN(CC(O)COc2cccc3ccccc23)CC1` (configuration not stated)?
Activity (Mus musculus [1]): Active; Activity (Mus musculus [7]): inactive; inhibition (Mus musculus [4]): inactive

For `Cn1cc(C(F)(F)F)nc1-c1ccc(OCC(O)CNCCOc2ccc(O)c(C(N)=O)c2)cc1` (configuration not stated), which Activity (Mus musculus [1]) is on record?
Its Activity is “inactive”.

For `COc1ccccc1OCCN(CCN1CCOCC1)CC(O)COc1cccc2[nH]c3ccccc3c12` (configuration not stated), which Activity (Mus musculus [8]) is on record?
The Activity was “inactive”.

What about the Activity (Mus musculus [1]) of the same compound?
The Activity was “Active”.

And the inhibition (Mus musculus [4])?
The inhibition was “Active”.

For `COc1ccccc1OCCNCC(O)COc1ccc2c(c1)[nH]c1ccccc12` (configuration not stated), which Activity (Mus musculus [1]) is on record?
The Activity was “inactive”.

What about the Activity [2] of the same compound?
Its Activity is “Toxic”.

With `COc1ccccc1OCCCCCCOc1cccc2[nH]c3ccccc3c12` as the compound, how does the Activity (Mus musculus [1]) read?
The Activity was “inactive”.

And the Activity [2]?
The Activity was “Toxic”.

With `OC(COc1cccc2[nH]c3ccccc3c12)CN1CCN(c2ccccc2)CC1` (configuration not stated) as the compound, how does the Activity (Mus musculus [1]) read?
The Activity was “inactive”.

What does the source list for `COc1ccccc1OCCN(CCOc1ccccc1OC)CC(O)COc1cccc2[nH]c3ccccc3c12` (configuration not stated)?
Activity (Mus musculus [8]): inactive; Activity (Mus musculus [1]): Active; Activity (Mus musculus [7]): inactive; inhibition (Mus musculus [9]): 40%; inhibition (Mus musculus [3]): Active

Which Activity (Mus musculus [1]) does the source give for `CC(C)NCC(O)COc1cccc2ccccc12` (configuration not stated) here?
The Activity was “inactive”.

What does the source list for `CCCCNCC(O)COc1cccc2[nH]c3ccccc3c12` (configuration not stated)?
Activity (Mus musculus [8]): inactive; Activity (Mus musculus [1]): Active; Activity (Mus musculus [7]): inactive; inhibition (Mus musculus [3]): 50 to 60%

For `COc1ccc(CCN(C)CCCC(C#N)(c2ccc(OC)c(OC)c2)C(C)C)cc1OC` (configuration not stated), which Activity (Mus musculus [1]) is on record?
The Activity was “inactive”.
